ChEMBL document CHEMBL1124747, “Properties of the nucleic acid photoaffinity labeling agent 3-azidoamsacrine” (J Med Chem, 1990)

How the values were obtained:
[1] = Half-life was evaluated in water in the presence of light; format: ADME
L5178Y [2] = assay: Relative toxicity against mammalian L5178Y cells at dose 0.005 mg/mL in light condition (expt-II); format: functional, Mus musculus
In short: (§1)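 L5178Y mouse cells in suspension, 3 × 10^6 cells/mL, were exposed for 20 h at 37 °C in a shaker at 150 rpm under 5% CO2, without an activating enzyme. Light arms were irradiated for 6.5 min with a medium-pressure Hg lamp filtered to remove light below 340 nm; dark arms were not. Toxicity was taken as the Coulter-counted density of treated cells versus solvent control.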

L5178Y [3] = assay: Viability of L5178Y cells was evaluated at dose 0.005 mg/mL in light condition (expt-II); format: functional, Mus musculus
In short: (§2)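 L5178Y cells were exposed for 20 h at 3 × 10^6 cells/mL. Light arms then received 6.5 min of Hg-lamp irradiation filtered to remove light below 340 nm. Cells were washed twice in Fischer's medium, grown a further 24 h and held at 3 × 10^5 cells/mL. For viability, 200 cells were plated in soft-agar cloning medium in triplicate dishes, and colonies were counted by an automated counter after 10 days.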

L5178Y [4] = assay: Relative mutation induction for L5178Y cells was evaluated at dose 0.005 mg/mL in dark condition (expt-II); format: functional, Mus musculus
In short: (§3)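 L5178Y suspension cells (3 × 10^6/mL, 5% CO2, 37 °C, shaking) exposed 20 h without activating enzyme; light arm irradiated 6.5 min (Hg lamp, <340 nm filtered). Cells washed, grown 24 h more and kept at 3 × 10^5/mL. Viability from 200 cells in soft agar; TFT (0.1 mg/mL) resistant colonies from 10^6 cells in triplicate dishes, counted at 10 days.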

L5178Y [5] = assay: Mutation frequency for L5178Y cells was evaluated at dose 0.005 mg/mL in dark condition (expt-II); format: functional, Mus musculus; in short: as §3
L5178Y [6] = assay: Induction frequency for L5178Y cells was evaluated at dose 0.005 mg/mL in light condition (expt-II); format: functional, Mus musculus; in short: as §3
[7] = Half-life was evaluated in water in the absence of light; format: ADME
L5178Y [8] = assay: Relative toxicity against mammalian L5178Y cells at dose 0.005 mg/mL in dark condition (expt-II); format: functional, Mus musculus; in short: as §1
L5178Y [9] = assay: Induction frequency for L5178Y cells was evaluated at dose 0.005 mg/mL in dark condition (expt-II); format: functional, Mus musculus; in short: as §3
L5178Y [10] = assay: Relative mutation induction for L5178Y cells was evaluated at dose 0.005 mg/mL in light condition (expt-II); format: functional, Mus musculus; in short: as §3
L5178Y [11] = assay: Viability of L5178Y cells was evaluated at dose 0.005 mg/mL in dark condition (expt-II); format: functional, Mus musculus; in short: as §2
[12] = Ability to block cleavage of G/GNCC site in Restriction endonuclease Sau961 with the test compound/DNA ratio 1:8(no. of sites=15); - = no activation
In short: (§4)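 pBR322 plasmid mixed with drug at 0.015, 0.12 or 0.48 mM (drug:DNA 1:8, 1:1 or 4:1), equilibrated on ice 30 min in the dark in 5 mM potassium phosphate pH 5.5, then irradiated 1 h with a medium-pressure Hg lamp (<340 nm filtered); dark set kept as control. Digested overnight with 10× excess enzyme plus DTT; fragments resolved on 1.2% agarose in TBE.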

[13] = Ability to block cleavage of G/GNCC site in Restriction endonuclease Sau961 with the test compound/DNA ratio 1(no. of sites=15); - = no activation; in short: as §4
L5178Y [14] = assay: Mean value of mutation induction for L5178Y cells was evaluated at dose 0.005 mg/mL in light condition (expt-II); format: functional, Mus musculus; in short: as §3
L5178Y [15] = assay: Mean value of mutation induction for L5178Y cells was evaluated at dose 0.005 mg/mL in dark condition (expt-II); format: functional, Mus musculus
In short: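 L5178Y cells in suspension culture, gassed with 5% CO2 in air, shaken at 150 rpm, 37 °C. Cells at 3 × 10^6/mL were dosed for 20 h, unirradiated and without activating enzyme, then washed twice in Fop and grown 24 h more. TFT-resistant mutants came from 10^6 cells plated in three dishes of cloning medium with 0.1 mg/mL TFT, colonies counted at 10 days; frequency expressed ×10^6.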

L5178Y [16] = assay: Mutation frequency for L5178Y cells was evaluated at dose 0.005 mg/mL in light condition (expt-II); format: functional, Mus musculus; in short: as §3

COc1cc(NS(C)(=O)=O)ccc1Nc1c2ccccc2nc2ccccc12 [AMSACRINE]
half-life [1]: 24 h
Relative toxicity (L5178Y [2]): 62
Viability (L5178Y [3]): 12.3
Relative activity (L5178Y [4]): 67
Mutation frequency (L5178Y [5]): 577 10e6 F
Induced frequency (L5178Y [6]): 733
half-life [7]: > 336 h
Relative toxicity (L5178Y [8]): 62
Induced frequency (L5178Y [9]): 439
Relative activity (L5178Y [10]): 10
Viability (L5178Y [11]): 20
inhibition [12]: no activation
inhibition [13]: no activation
Mean value (L5178Y [14]): 53
Mean value (L5178Y [15]): 57.7
Mutation frequency (L5178Y [16]): 862 10e6 F
